Measured values from ChEMBL document CHEMBL1127338, “Synthesis and antifungal activity of 1,3,2-benzodithiazole S-oxides” (J Med Chem, 1994).
In brackets after ≈: the same amount, converted by molar mass.

Tests used:
Candida albicans [1] = experiment: Antifungal activity against Candida albicans 38247 strain; assay type: functional
In short: (§1)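 MIC determined by microtiter broth dilution in yeast nitrogen base with 0.05% glucose. Inoculum came from an overnight plate culture, at a final 5×10^4 cfu/mL. Plates were incubated at 35 °C for 24-48 h. MIC was taken as the lowest drug concentration completely inhibiting visible growth. 10231, 442 and 579A are clinical isolates; 38247 is a nonclinical amphotericin-resistant strain.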

Candida albicans [2] = experiment: Antifungal activity against Candida albicans 579A strain; assay type: functional; in short: as §1
Candida albicans [3] = experiment: Antifungal activity against Candida albicans 10231 strain; assay type: functional; in short: as §1
Candida albicans [4] = experiment: Antifungal activity against Candida albicans CCH442 strain; assay type: functional; in short: as §1
Rattus norvegicus [5] = experiment: % of the total radioactive dose of compound present in the 0-24 hour urine after a single 5 mg/kg dose administered intravenously in rats; assay type: ADME, organism-based; design: dose 5 mg/kg, route intravenous; details: in vivo, iv
In short: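 14C-benzylic-labelled compound mixed with unlabelled material, given once iv at 5 mg/kg (~15 μCi per rat) as a 5 mg/mL solution in ethanol/propylene glycol/saline (20:35:45). Urine and feces collected daily for 3 days from two rats. Duplicate urine aliquots counted by liquid scintillation with quench correction. Fecal homogenates oxidized to 14CO2 before counting.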

Rattus norvegicus [6] = experiment: plasma concentration of total radio activity 30 minutes after intravenous administration in rats; assay type: ADME, organism-based; details: in vivo, 0.5 h
In short: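 Rats given a single 5 mg/kg iv dose of 14C-labelled compound (~15 μCi each) in ethanol/propylene glycol/saline (20:35:45). At 30 min, one male and two female rats were anesthetized with CO2 and bled by cardiac puncture. Plasma was separated from heparinized blood by centrifugation at 4 °C for 15 min. Duplicate aliquots were counted by liquid scintillation with quench correction.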

SMILES: CCC(CC)N1Sc2ccccc2[S+]1[O-] (stereo not drawn)
- MIC (Candida albicans [1]): 50 µg/mL (≈ 207 µM)
- MIC (Candida albicans [2]): 100 µg/mL (≈ 414 µM)
- MIC (Candida albicans [3]): 100 µg/mL (≈ 414 µM)
- MIC (Candida albicans [4]): 100 µg/mL (≈ 414 µM)

SMILES: [O-][S+](c1ccccc1)N(Cc1ccccc1)Sc1ccccc1 (stereo not drawn)
- MIC (Candida albicans [1]): 50 µg/mL (≈ 147 µM)
- MIC (Candida albicans [2]): > 100 µg/mL
- MIC (Candida albicans [3]): > 100 µg/mL
- MIC (Candida albicans [4]): > 100 µg/mL

SMILES: [O-][S+]1c2ccccc2SN1Cc1c(F)cccc1F (stereo not drawn)
- MIC (Candida albicans [1]): 1.56 µg/mL (≈ 5.25 µM)
- MIC (Candida albicans [2]): 0.78 µg/mL (≈ 2.62 µM)
- MIC (Candida albicans [3]): 0.78 µg/mL (≈ 2.62 µM)
- MIC (Candida albicans [4]): 1.56 µg/mL (≈ 5.25 µM)

SMILES: [O-][S+]1c2ccccc2SN1Cc1ccc(F)c(F)c1 (stereo not drawn)
- MIC (Candida albicans [1]): 3.12 µg/mL (≈ 10.5 µM)
- MIC (Candida albicans [2]): 1.56 µg/mL (≈ 5.25 µM)
- MIC (Candida albicans [3]): 1.56 µg/mL (≈ 5.25 µM)
- MIC (Candida albicans [4]): 1.56 µg/mL (≈ 5.25 µM)

SMILES: [O-][S+]1c2ccc(F)cc2SN1Cc1ccccc1 (stereo not drawn)
- MIC (Candida albicans [1]): 1.56 µg/mL (≈ 5.58 µM)
- MIC (Candida albicans [2]): 0.78 µg/mL (≈ 2.79 µM)
- MIC (Candida albicans [3]): 0.78 µg/mL (≈ 2.79 µM)
- MIC (Candida albicans [4]): 0.78 µg/mL (≈ 2.79 µM)

SMILES: Cc1cccc2c1[S+]([O-])N(Cc1ccccc1)S2 (stereo not drawn)
- MIC (Candida albicans [1]): 1.56 µg/mL (≈ 5.66 µM)
- MIC (Candida albicans [2]): 0.78 µg/mL (≈ 2.83 µM)
- MIC (Candida albicans [3]): 0.78 µg/mL (≈ 2.83 µM)
- MIC (Candida albicans [4]): 1.56 µg/mL (≈ 5.66 µM)

SMILES: CC(C)(C)CCN1Sc2ccccc2[S+]1[O-] (stereo not drawn)
- MIC (Candida albicans [2]): 3.12 µg/mL (≈ 12.2 µM)
- MIC (Candida albicans [3]): 1.56 µg/mL (≈ 6.11 µM)
- MIC (Candida albicans [4]): 1.56 µg/mL (≈ 6.11 µM)

SMILES: Cc1ccc(C)c2c1SN(Cc1ccccc1)[S+]2[O-] (stereo not drawn)
- MIC (Candida albicans [1]): 25 µg/mL (≈ 86.4 µM)
- MIC (Candida albicans [2]): 3.12 µg/mL (≈ 10.8 µM)
- MIC (Candida albicans [3]): 1.56 µg/mL (≈ 5.39 µM)
- MIC (Candida albicans [4]): 3.12 µg/mL (≈ 10.8 µM)

SMILES: CCCCCCCCCCCCCCCCN1Sc2ccccc2[S+]1[O-] (stereo not drawn)
- MIC (Candida albicans [1]): > 100 µg/mL
- MIC (Candida albicans [2]): > 100 µg/mL
- MIC (Candida albicans [3]): > 100 µg/mL
- MIC (Candida albicans [4]): > 100 µg/mL

SMILES: CCCCCCCC/C=C/CCCCCCCCN1Sc2ccccc2[S+]1[O-] (stereo not drawn)
- MIC (Candida albicans [1]): > 100 µg/mL
- MIC (Candida albicans [2]): 100 µg/mL (≈ 237 µM)
- MIC (Candida albicans [3]): 100 µg/mL (≈ 237 µM)
- MIC (Candida albicans [4]): > 100 µg/mL

SMILES: c1ccc(CN2Sc3ccccc3S2)cc1
- MIC (Candida albicans [1]): 25 µg/mL (≈ 102 µM)
- MIC (Candida albicans [2]): 6.25 µg/mL (≈ 25.5 µM)
- MIC (Candida albicans [3]): 6.25 µg/mL (≈ 25.5 µM)
- MIC (Candida albicans [4]): 12.5 µg/mL (≈ 50.9 µM)

SMILES: [O-][S+]1c2ccccc2SN1Cc1ccccc1 (stereo not drawn)
- Excretion (Rattus norvegicus [5]): 88%
- Plasma concentration (Rattus norvegicus [6]): 4.6 ug equiv ml-1

SMILES: [O-][S+]1c2ccccc2SN1c1ccc2c(c1)OCO2 (stereo not drawn)
- MIC (Candida albicans [1]): 25 µg/mL (≈ 85.8 µM)
- MIC (Candida albicans [2]): 25 µg/mL (≈ 85.8 µM)
- MIC (Candida albicans [3]): 12.5 µg/mL (≈ 42.9 µM)
- MIC (Candida albicans [4]): 25 µg/mL (≈ 85.8 µM)

SMILES: [O-][S+]1c2c(F)c(F)c(F)c(F)c2SN1Cc1ccccc1 (stereo not drawn)
- MIC (Candida albicans [1]): 12.5 µg/mL (≈ 37.5 µM)
- MIC (Candida albicans [2]): 6.25 µg/mL (≈ 18.8 µM)
- MIC (Candida albicans [3]): 6.25 µg/mL (≈ 18.8 µM)
- MIC (Candida albicans [4]): 12.5 µg/mL (≈ 37.5 µM)

SMILES: COCC(Cc1ccccc1)N1Sc2ccccc2[S+]1[O-] (stereo not drawn)
- MIC (Candida albicans [1]): 3.12 µg/mL (≈ 9.77 µM)
- MIC (Candida albicans [2]): 3.12 µg/mL (≈ 9.77 µM)
- MIC (Candida albicans [3]): 3.12 µg/mL (≈ 9.77 µM)
- MIC (Candida albicans [4]): 3.12 µg/mL (≈ 9.77 µM)

SMILES: CCCN1Sc2ccccc2S1
- MIC (Candida albicans [1]): 25 µg/mL (≈ 127 µM)
- MIC (Candida albicans [2]): 3.12 µg/mL (≈ 15.8 µM)
- MIC (Candida albicans [3]): 3.12 µg/mL (≈ 15.8 µM)
- MIC (Candida albicans [4]): 12.5 µg/mL (≈ 63.3 µM)

SMILES: [O-][S+]1c2c(F)c(F)c(N3CCOCC3)c(F)c2SN1Cc1ccccc1 (stereo not drawn)
- MIC (Candida albicans [1]): 12.5 µg/mL (≈ 31.2 µM)
- MIC (Candida albicans [2]): 25 µg/mL (≈ 62.4 µM)
- MIC (Candida albicans [3]): 50 µg/mL (≈ 125 µM)
- MIC (Candida albicans [4]): 50 µg/mL (≈ 125 µM)

SMILES: c1ccc2c(c1)SN(C1CC1)S2
- MIC (Candida albicans [1]): 50 µg/mL (≈ 256 µM)
- MIC (Candida albicans [2]): 25 µg/mL (≈ 128 µM)
- MIC (Candida albicans [3]): 25 µg/mL (≈ 128 µM)
- MIC (Candida albicans [4]): 50 µg/mL (≈ 256 µM)

SMILES: CC(c1ccccc1)N1Sc2ccccc2[S+]1[O-] (stereo not drawn)
- MIC (Candida albicans [1]): 3.12 µg/mL (≈ 11.3 µM)
- MIC (Candida albicans [2]): 1.56 µg/mL (≈ 5.66 µM)
- MIC (Candida albicans [3]): 1.56 µg/mL (≈ 5.66 µM)
- MIC (Candida albicans [4]): 1.56 µg/mL (≈ 5.66 µM)

SMILES: [O-][S+]1c2ccccc2SN1C12CC3CC(CC(C3)C1)C2 (stereo not drawn)
- MIC (Candida albicans [1]): 50 µg/mL (≈ 164 µM)
- MIC (Candida albicans [2]): 12.5 µg/mL (≈ 40.9 µM)
- MIC (Candida albicans [3]): 6.25 µg/mL (≈ 20.5 µM)
- MIC (Candida albicans [4]): 25 µg/mL (≈ 81.8 µM)

SMILES: [O-][S+]1c2ccccc2SN1C(c1ccccc1)c1ccccc1 (stereo not drawn)
- MIC (Candida albicans [1]): 25 µg/mL (≈ 74.1 µM)
- MIC (Candida albicans [2]): 6.25 µg/mL (≈ 18.5 µM)
- MIC (Candida albicans [3]): 25 µg/mL (≈ 74.1 µM)
- MIC (Candida albicans [4]): 12.5 µg/mL (≈ 37 µM)

SMILES: COc1cc(CN2Sc3ccccc3[S+]2[O-])cc(OC)c1OC (stereo not drawn)
- MIC (Candida albicans [1]): 3.12 µg/mL (≈ 8.88 µM)
- MIC (Candida albicans [2]): 12.5 µg/mL (≈ 35.6 µM)
- MIC (Candida albicans [3]): 12.5 µg/mL (≈ 35.6 µM)
- MIC (Candida albicans [4]): 12.5 µg/mL (≈ 35.6 µM)

SMILES: [O-][S+]1c2ccccc2SN1CC1CCCCC1 (stereo not drawn)
- MIC (Candida albicans [1]): 3.12 µg/mL (≈ 11.7 µM)
- MIC (Candida albicans [2]): 1.56 µg/mL (≈ 5.83 µM)
- MIC (Candida albicans [3]): 1.56 µg/mL (≈ 5.83 µM)
- MIC (Candida albicans [4]): 1.56 µg/mL (≈ 5.83 µM)

SMILES: [O-][S+]1c2ccccc2SN1Cc1ccc2ccccc2c1 (stereo not drawn)
- MIC (Candida albicans [1]): 12.5 µg/mL (≈ 40.1 µM)
- MIC (Candida albicans [2]): 3.12 µg/mL (≈ 10 µM)
- MIC (Candida albicans [3]): 3.12 µg/mL (≈ 10 µM)
- MIC (Candida albicans [4]): 6.25 µg/mL (≈ 20.1 µM)

SMILES: COc1ccc2c(c1)SN(Cc1ccccc1)[S+]2[O-] (stereo not drawn)
- MIC (Candida albicans [1]): 3.12 µg/mL (≈ 10.7 µM)
- MIC (Candida albicans [2]): 0.78 µg/mL (≈ 2.68 µM)
- MIC (Candida albicans [3]): 0.78 µg/mL (≈ 2.68 µM)
- MIC (Candida albicans [4]): 0.78 µg/mL (≈ 2.68 µM)

SMILES: Cc1cccc2c1SN(Cc1ccccc1)[S+]2[O-] (stereo not drawn)
- MIC (Candida albicans [1]): 25 µg/mL (≈ 90.8 µM)
- MIC (Candida albicans [2]): 12.5 µg/mL (≈ 45.4 µM)
- MIC (Candida albicans [3]): 12.5 µg/mL (≈ 45.4 µM)
- MIC (Candida albicans [4]): 25 µg/mL (≈ 90.8 µM)

SMILES: [O-][S+]1c2ccccc2SN1CCc1ccncc1 (stereo not drawn)
- MIC (Candida albicans [1]): 100 µg/mL (≈ 362 µM)
- MIC (Candida albicans [2]): 100 µg/mL (≈ 362 µM)
- MIC (Candida albicans [3]): 100 µg/mL (≈ 362 µM)
- MIC (Candida albicans [4]): 100 µg/mL (≈ 362 µM)

SMILES: [O-][S+]1c2ccccc2SN1c1ccc(F)c(F)c1 (stereo not drawn)
- MIC (Candida albicans [1]): 25 µg/mL (≈ 88.2 µM)
- MIC (Candida albicans [2]): 100 µg/mL (≈ 353 µM)
- MIC (Candida albicans [3]): 25 µg/mL (≈ 88.2 µM)
- MIC (Candida albicans [4]): 25 µg/mL (≈ 88.2 µM)

SMILES: C[C@@H]1[C@H](O)[C@@H](C)/C=C/C=C/C=C/C=C/C=C/C=C/C=C/[C@H](O[C@@H]2O[C@H](C)[C@@H](O)[C@H](N)[C@@H]2O)C[C@@H]2O[C@](O)(C[C@@H](O)C[C@@H](O)[C@H](O)CC[C@@H](O)C[C@@H](O)CC(=O)O[C@H]1C)C[C@H](O)[C@H]2C(=O)O [AMPHOTERICIN B]
- MIC (Candida albicans [1]): 25 µg/mL (≈ 27.1 µM)
- MIC (Candida albicans [2]): 1.56 µg/mL (≈ 1.69 µM)
- MIC (Candida albicans [3]): 1.56 µg/mL (≈ 1.69 µM)
- MIC (Candida albicans [4]): 0.78 µg/mL (≈ 0.844 µM)
